Screens: PubChem BioAssay, Johns Hopkins Ion Channel Center
An excerpt weighted towards active compounds, which were near 3.7% of everything screened.
KCNQ1 act: potentiators or activators of human KCNQ1 potassium channel; AID 2648; CHO-K1 KCNQ1, thallium flux FluxOR fluorescence; active compounds read high; B-score at 10 µM; 0.35% of 310,000 active; P51787;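 active = fluorescence ratio B-score, a plate-corrected score, at least three library SD, with initial intensity B-score within 5 SD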
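assay system = CHO-K1 cells stably expressing KCNQ1 | medium = assay buffer, equal DMSO in all wells | timing = 37 °C overnight plating, 90-min dark dye load, 20-min compound pretreatment | measured by = kinetic FluxOR thallium fluorescence, 10-s 1-Hz baseline, 110-s post-stimulus read | measure = fluorescence change relative to baseline, converted to B score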
Kir21 inh: inhibitors of mouse Kir2.1 inward-rectifier potassium channel | P35561 | HEK293-Kir2.1, FluxOR thallium flux fluorescence; active compounds read low | B-score at 10 µM | 0.85% of 310,000 active | AID 1672;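 active = fluorescence ratio B-score at or below minus 3 SD of library scores, with starting-brightness B-score within 2 SD, cut at about -4.2 in these data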;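 also: channel flux triggered by added potassium and thallium sulfate stimulus; B-score of peak minus minimum fluorescence over baseline after thallium stimulus; more negative B-score means stronger Kir2.1 block with less thallium influx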
KCNK3 block: human KCNK3 channel inhibition, primary screen; AID 602410; B-score at 10 µM; 0.84% of 340,000 active; CHO-KCNK3 thallium flux, FluxOR fluorescence; active compounds read low;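 active = B-score under library mean minus 4 SD, starting fluorescence ratio at most library mean plus 5 SD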;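 also: more negative B-score means stronger inhibition of thallium flux through KCNK3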
hERG rescue: shields human hERG channel from block by proarrhythmic agents. 0.51% of 310,000 active. activation (rescue from dofetilide block), less the hit threshold, % at 10 µM. AID 1511. CHO-hERG, FluxOR thallium flux, dofetilide IC70 present;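 active = activation above the mean of controls blocked by dofetilide plus 5 SD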;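 also: thallium influx through hERG after potassium depolarization seen as dye fluorescence rise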
KCNK9 inh: blocks the human KCNK9 two-pore domain potassium channel; Q9NPC2; HEK293 KCNK9, FluxOR thallium flux fluorescence; active compounds read low; B-score at 10 µM; 1.2% of 310,000 active; AID 488922;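 active = ratio B-score over 3 SD below the library mean, with starting fluorescence within 5 SD of its mean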;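 also: negative B-score means less thallium flux so channel inhibition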
Target sequence (Q9NPC2 whole entry, looked up, the tested form may be a part): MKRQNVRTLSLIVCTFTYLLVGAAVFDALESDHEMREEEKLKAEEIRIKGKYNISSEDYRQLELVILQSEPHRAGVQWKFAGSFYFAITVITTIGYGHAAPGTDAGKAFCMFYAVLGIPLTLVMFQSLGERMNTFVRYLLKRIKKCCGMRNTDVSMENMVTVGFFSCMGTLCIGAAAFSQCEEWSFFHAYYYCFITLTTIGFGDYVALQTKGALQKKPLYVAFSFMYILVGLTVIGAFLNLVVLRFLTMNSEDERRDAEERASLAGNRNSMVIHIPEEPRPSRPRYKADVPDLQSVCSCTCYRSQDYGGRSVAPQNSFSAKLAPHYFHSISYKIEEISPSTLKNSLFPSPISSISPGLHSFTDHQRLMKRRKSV
KCNQ1 inh: inhibitors of human KCNQ1 potassium channel; P51787; CHO-K1 KCNQ1, FluxOR thallium flux fluorescence; active compounds read high; B-score at 10 µM; 1.3% of 310,000 active; AID 2642;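 active = compounds whose thallium flux B-score, printed positive for inhibition, exceeds three library SD while starting fluorescence stays within three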;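 also: channel opened by potassium depolarization with thallium stimulus after 20 min compound exposure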
Active calls of the source: *.

Screening Cc1ccc(NC(=O)CCOc2ccccc2C)cc1C returned KCNQ1 act inactive, Kir21 inh -0.03, KCNK3 block inactive, hERG rescue -5, KCNK9 inh inactive and KCNQ1 inh inactive.
Screening Cc1ccc(C(=O)OCC(=O)NCc2ccc(Cl)cc2Cl)o1 returned KCNK3 block inactive.
`Cc1cc(Nc2ccccc2)n(C(=O)c2ccc(Cl)cc2)n1` gave KCNQ1 act inactive, Kir21 inh -0.31, KCNK3 block inactive, hERG rescue -7, KCNK9 inh -6.6* and KCNQ1 inh inactive.
Screening Cc1ccc(OCC(=O)NNC(=S)NC(=O)c2ccc(Br)o2)c(C)c1 returned KCNQ1 act 69*, Kir21 inh -0.27, KCNK3 block inactive, hERG rescue -9, KCNK9 inh inactive and KCNQ1 inh inactive.
`CCC(=O)c1ccccc1OCCN1C(=O)NC(C)(C)C1=O` gave KCNQ1 act inactive, Kir21 inh -1.4, KCNK3 block inactive, hERG rescue -10, KCNK9 inh inactive and KCNQ1 inh inactive.
Cc1cc(C)c(C2=CC(=O)C[C@H](c3ccc4c(c3)OCO4)C2)c(C)c1 was read as KCNK3 block inactive.
Screening CCCCCCc1cc2cc(C(=O)OCC)c(=O)oc2cc1O returned KCNQ1 act inactive, Kir21 inh -0.25, KCNK3 block inactive, hERG rescue -4, KCNK9 inh inactive and KCNQ1 inh 8*.
Screening O=[N+]([O-])c1c(NCCCO)cc(Sc2ccc(Cl)cc2)c2nonc12 returned KCNQ1 act inactive, Kir21 inh -1.6, KCNK3 block inactive, hERG rescue -12, KCNK9 inh inactive and KCNQ1 inh inactive.
`CCOC(=O)/C=C/C(=O)Nc1cccc([N+](=O)[O-])c1` gave KCNQ1 act inactive, Kir21 inh -6.2*, KCNK3 block inactive, hERG rescue -11, KCNK9 inh inactive and KCNQ1 inh inactive.
`O=S(=O)(c1ccc(Br)cc1)N1CCCc2ccccc21` gave KCNQ1 act inactive, Kir21 inh -4.9*, KCNK3 block inactive, hERG rescue -4, KCNK9 inh inactive and KCNQ1 inh inactive.
`CC(=O)C1CCN(Cc2ccccc2)CC1` gave KCNQ1 act inactive, Kir21 inh 0, KCNK3 block inactive, hERG rescue 0, KCNK9 inh inactive and KCNQ1 inh inactive.
COc1ccc(N2CCN(C(=O)CN(C3CCCCC3)S(C)(=O)=O)CC2)cc1 was read as KCNQ1 act inactive, Kir21 inh -0.03, KCNK3 block inactive, hERG rescue 32*, KCNK9 inh inactive and KCNQ1 inh inactive.
Screening COc1cc(NC(=O)c2cc(-c3ccccc3Cl)on2)cc(OC)c1OC returned KCNQ1 act inactive, Kir21 inh 0.26, KCNK3 block inactive, hERG rescue -2, KCNK9 inh inactive and KCNQ1 inh inactive.
Screening CCOC(=O)[C@H]1[C@H]2COc3cc(OC)ccc3[C@@H]2N2C(=O)N(c3cccc(Cl)c3)C(=O)[C@@]12C returned KCNQ1 act inactive, Kir21 inh 0.56, KCNK3 block inactive, hERG rescue -9, KCNK9 inh inactive and KCNQ1 inh inactive.
`c1ccc(Cc2ccc(OCCCNC3CCCC3)cc2)cc1` gave KCNQ1 act inactive, Kir21 inh -8.1*, hERG rescue -16, KCNK9 inh inactive and KCNQ1 inh inactive.
`CCOc1ccc(CN(C)C(=O)CCc2ccc(S(=O)(=O)N3CCCCCC3)cc2)cc1` gave KCNK3 block inactive.
Screening O=C(NC(=S)Nc1nc2c(s1)CCCC2)c1ccc(C(=O)c2ccccc2)cc1 returned KCNQ1 act 9*, Kir21 inh 1.9, KCNK3 block inactive, hERG rescue 14*, KCNK9 inh inactive and KCNQ1 inh inactive.
